# PolyA inhibitor: polyadenylation inhibitors in yeast reporter cells, primary screen, luminescence, S. cerevisiae | S. cerevisiae SKY197-pL101 polyadenylation reporter, beta-gal luminescence; efflux-impaired pdr1/pdr3 knockout yeast; score 100 = 6 SD above DMSO | activity score, % at 12 µM | actives 0.02% (n = 300,000) | AID 1875, 2009;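 active means lowest replicate activity score at least 50, where 100 means six control SD above control mean; inconclusive means lowest score under 50 but half or more replicates reach 50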;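 further: yeast exposed to compound for 9 h at 30 °C; higher score means more reporter readthrough which indicates perturbed polyadenylation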
# CHT allo act: CHT positive allosteric modulators, primary screen, cell-based, membrane potential dye, choline EC20; actives 0.49% (n = 310,000); B-score at 10 µM; High affinity choline transporter 1 (Homo sapiens), Q9GZV3; AID 488977, 2010; CHT-expressing cells; active compounds read high; LV-AA mutant CHT in HEK293 cells;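 active means initial fluorescence not abnormally high and integrated response B-score, plate-corrected, over 3 SD above library mean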
# Target sequence (Q9GZV3 whole entry, looked up): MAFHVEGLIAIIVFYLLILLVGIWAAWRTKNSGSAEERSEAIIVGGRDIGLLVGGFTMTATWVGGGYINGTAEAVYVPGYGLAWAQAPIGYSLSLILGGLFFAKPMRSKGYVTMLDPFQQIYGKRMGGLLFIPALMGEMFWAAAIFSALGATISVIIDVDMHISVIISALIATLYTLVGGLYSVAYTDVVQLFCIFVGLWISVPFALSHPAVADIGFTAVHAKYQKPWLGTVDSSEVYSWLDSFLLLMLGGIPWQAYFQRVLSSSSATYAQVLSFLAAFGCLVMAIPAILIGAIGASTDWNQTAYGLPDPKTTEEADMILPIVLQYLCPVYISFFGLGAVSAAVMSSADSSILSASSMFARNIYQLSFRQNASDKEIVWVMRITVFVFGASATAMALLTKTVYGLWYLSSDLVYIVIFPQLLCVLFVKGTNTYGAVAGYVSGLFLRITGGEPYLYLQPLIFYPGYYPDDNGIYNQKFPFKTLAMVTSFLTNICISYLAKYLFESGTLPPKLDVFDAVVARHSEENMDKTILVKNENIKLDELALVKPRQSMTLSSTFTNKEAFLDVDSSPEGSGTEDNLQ
# CHT inh: inhibitors of human choline transporter CHT; High affinity choline transporter 1 (Homo sapiens), Q9GZV3; CHT-expressing cells, membrane potential dye, choline response; active compounds read low; B-score at 10 µM; actives 0.86% (n = 310,000);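 active means B-score over 3 SD under the library average, and starting fluorescence ratio not unusually high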;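 further: choline stimulus applied at its EC90 after an EC20 pre-addition; B-score computed on integrated fluorescence ratio after choline addition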
# T cruzi inh: inhibitors of intracellular T. cruzi growth, primary screen, luminescence, NIH3T3 host cells; inhibition, % (test concentration not listed); actives 1.4% (n = 300,000); T. cruzi beta-gal in NIH3T3, 90 h; AID 1885, 2009;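 active means mean inhibition across valid replicates above about 55%, limit read from the data; inconclusive means mean below that limit but half or more replicates reach it; inactive means mean below it, under half of replicates reach it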;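 further: signal also drops with host cell toxicity which is not excluded here; 0% = plate median of DMSO wells and 100% = zero luminescence signal; higher percent means less beta-gal luminescence so fewer parasites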
#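 Test system: β-gal T. cruzi (Tulahuen C4) inside NIH/3T3 cells / Quantity: 5,000 cells/well / Measured by: luminescence from GalScreen with 0.05% NP40, read after 60 min / Medium: DMEM plus 2% FBS / Measure: parasite load inhibition, % / Reagent: Tulahuen C4 trypomastigotes, 5000/well / Schedule: co-culture of at least 90 h after 3 h attachment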
# * = called active by the depositor; i = inactive; u = inconclusive; x = no result shown. Rows were chosen to be rich in hits. Some 2.6% of all compounds tested hit in one or more screens of this group.
SMILES,PolyA inhibitor,CHT allo act,CHT inh,T cruzi inh
Cc1ccc2cc(/C=N/NC(=O)[C@H]3C[C@@H]3c3ccccc3)c(Cl)nc2c1,-8,i,i,55*
CC(C)c1nc(NCCO)c2nnn(Cc3ccccc3)c2n1,-1,i,i,5
CCCN(C(=O)CSCC(=O)Nc1cccc(C)c1)c1c(N)n(Cc2ccccc2)c(=O)[nH]c1=O,-14,i,i,5
Cc1ccc(S(=O)(=O)NC(=O)Nc2ccc(N(C)C)cc2)cc1,-19,i,i,57*
Clc1ccc(OCCCCCN2CCCC2)c(Br)c1,-18,i,i,68*
Cc1ccc(S(=O)(=O)N2CCN(Cc3ccco3)CC2)c(C)c1,5,i,i,1
CN(CCOc1ccccc1)C(=O)c1cc([N+](=O)[O-])cc([N+](=O)[O-])c1,-22,i,i,64*
Cc1nn(CC(=O)Nc2ccc(Cl)cc2Cl)c(=O)c2ccccc12,1,i,i,10
O=C(N/N=C/c1ccc([N+](=O)[O-])o1)c1cn(-c2ccccc2)nc1-c1ccc(Cl)cc1,-26,i,i,64*
CCN(CC)Cc1cc2[nH]c3c4ccc(Cl)cc4ncc3c2cc1OC,3,x,x,62*
CS(=O)(=O)c1nc(-c2ccco2)cc(C(F)(F)F)n1,-71,i,i,55*
Oc1ccccc1N1CCN(c2ccc3ccccc3n2)CC1,4,i,i,7
CCOC(=O)N1CCN(CC(O)COCCC23CC4CC(CC(C4)C2)C3)CC1 (stereo not given),-2,i,i,68*
O=C(CCc1ccc(S(=O)(=O)NCc2ccccc2)cc1)N1CCN(Cc2ccc3c(c2)OCO3)CC1,2,i,i,59*
Cc1cc(C)c(C#N)c(SCC(=O)c2ccc(Cl)cc2Cl)n1,-6,i,i,75*
COCC(=O)Nc1cc(C)cn(Cc2ccccc2Cl)c1=O,-6,i,i,3
Cc1ccc(-c2ccc(/C=C3\SC(N4CCOCC4)=NC3=O)o2)cc1,15,i,i,66*
Cc1ccc(S(=O)(=O)c2nnn3c2nc(NCCCN2CCCC2=O)c2ccccc23)cc1C,-15,i,i,20
Cc1cc(=O)oc(C)c1C(=O)Nc1ccc(F)cc1,30,i,i,-15
Oc1c(CN2CCCCC2)cc(COCc2ccccc2)c2cccnc12,-22,i,i,72*
Cn1cc(C(=O)N/N=C/C2=C(N3CCOCC3)C(=C/c3ccc([N+](=O)[O-])cc3)/CC2)ccc1=O,-4,i,i,4
COc1cccc(CN2CCNC(=O)C2CC(=O)NCC(C)(C)N2CCOCC2)c1OC (stereo not given),9,i,i,-11
CN1CCCC(OC(=O)c2ccccc2Br)C1 (stereo not given),8,i,i,-2
O=C(Oc1c(Cl)cc(Cl)c2cccnc12)c1cccs1,-39,i,i,75*
CN(c1nc2ccccc2n2c(C3CC3)nnc12)S(=O)(=O)c1ccccc1,-2,i,i,9
SMILES,PolyA inhibitor,CHT allo act,CHT inh,T cruzi inh
O=[N+]([O-])c1ccc(N/N=C/c2sc(N3CCOCC3)nc2-c2ccccc2)c(S(=O)(=O)Nc2ccc(Cl)cc2)c1,17,x,x,84*
Cc1ccc(NP(=O)(c2ccc(N(C)C)cc2NC(=O)c2cccs2)N2CCOCC2)cc1 (stereo not given),-2,i,i,57*
O=C(Nc1nccs1)[C@@H]1CC=C[C@@H]2CCN(Cc3ccccc3)C(=O)[C@@H]21,13,i,i,-14
COc1ccc(N(C(=O)CNC(=O)c2cccs2)C(C(=O)NC2CCCC2)c2ccncc2)cc1 (stereo not given),-8,i,i,-4
COCCn1cnc2c1c(=O)n(Cc1ccc(C#N)cc1)c(=O)n2Cc1ccccc1,17,i,i,7
Cc1cccc2cc(CN(Cc3cccnc3)C(=O)c3ccccc3F)c(Cl)nc12,6,i,i,61*

# Screening results as filed in PubChem BioAssay.
